Test results from BindingDB's records for doi:10.1021/acsmedchemlett.9b00225 (University of Minnesota Twin Cities, 2019).
pKi: −log10 of the molar value.

How the values were obtained:
[1] = molecular target: 5-hydroxytryptamine receptor 2B (Homo sapiens, UniProt P41595); assay: Displacement of [3H]-LSD from human recombinant 5-HT2B receptor stably expressed in HEK cells after 90 mins by microbeta scintillation counting method
In short: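 Radioligand binding run by the NIMH Psychoactive Drug Screening Program. Otherwise Ki comes from sigmoidal curve fits of triplicate measurements in a single experiment, or is averaged over repeated experiments each run in triplicate.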

[2] = molecular target: Sigma non-opioid intracellular receptor 1 (Homo sapiens, UniProt Q99720); assay: Displacement of [3H]-Pentazocine from human recombinant sigma1 receptor expressed in HEKT cells after 90 mins by microbeta scintillation counting method
Sigma non-opioid intracellular receptor 1, sequence (Q99720 whole entry): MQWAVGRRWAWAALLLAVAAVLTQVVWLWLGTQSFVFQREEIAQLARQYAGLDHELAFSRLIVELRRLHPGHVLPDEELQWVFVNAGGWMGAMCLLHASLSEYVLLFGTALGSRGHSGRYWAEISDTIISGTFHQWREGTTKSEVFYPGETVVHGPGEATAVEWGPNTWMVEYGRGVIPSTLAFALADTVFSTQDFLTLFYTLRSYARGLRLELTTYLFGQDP

5-hydroxytryptamine receptor 2B, sequence (P41595 whole entry): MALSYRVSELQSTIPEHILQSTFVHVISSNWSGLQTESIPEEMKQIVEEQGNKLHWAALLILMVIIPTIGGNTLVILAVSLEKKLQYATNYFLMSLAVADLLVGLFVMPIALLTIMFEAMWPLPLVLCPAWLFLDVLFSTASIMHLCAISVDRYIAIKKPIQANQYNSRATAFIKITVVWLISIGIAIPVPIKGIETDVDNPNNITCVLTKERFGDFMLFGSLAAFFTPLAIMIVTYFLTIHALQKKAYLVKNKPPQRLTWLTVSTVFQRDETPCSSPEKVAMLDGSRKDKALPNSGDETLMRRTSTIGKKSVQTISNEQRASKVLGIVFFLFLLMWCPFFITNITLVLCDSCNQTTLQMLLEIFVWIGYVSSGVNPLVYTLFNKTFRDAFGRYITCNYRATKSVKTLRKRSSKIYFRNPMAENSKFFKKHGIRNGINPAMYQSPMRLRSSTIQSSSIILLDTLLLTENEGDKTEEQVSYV

| pKi [2] | Structure (SMILES) | pKi [1] |
| --- | --- | --- |
|  | CC[C@H]1c2ccc3ccccc3c2OC[C@@]1(C)N | 8.60 |
| 7.90 | CC[C@H]1c2cc(-c3ccccc3)ccc2OC[C@@]1(C)N |  |
